According to ChEMBL document CHEMBL4033737, “Anti-mycobacterial alkaloids, cyclic 3-alkyl pyridinium dimers, from the Indonesian marine sponge Haliclona sp” (2017):
Counter-ions that a name gives are not always drawn. Calls of active or inactive are those of the source. No cut-off for these calls is given here.

How the values were obtained:
[1] = test system: Mycolicibacterium smegmatis; assay: Antibacterial activity against Mycobacterium smegmatis NBRC 3207 at 1 ug/disc incubated at 37 degC for 2 days by paper disc method; type: functional
How it was run: (§1)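 M. smegmatis NBRC 3207 kept as 20% glycerol stock at -80°C. Grown in Middlebrook 7H9 with 0.05% polysorbate 80, 0.5% glycerol and 10% OADC at 37°C for 2 days, then adjusted to 1.0×10^8 CFU/mL and spread on the same medium with 1.5% agar. Sample in CH3OH dried onto 6 mm discs, plated at 37°C for 2 days, inhibition zone read (mm). Controls: streptomycin sulfate 5 µg/disc, CH3OH.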

[2] = test system: Mycolicibacterium smegmatis; assay: Antibacterial activity against Mycobacterium smegmatis NBRC 3207 at 5 ug/disc incubated at 37 degC for 2 days by paper disc method; type: functional; details: for zone of inhibition at 5 µg/disc: NBRC 3207, 48 h, read-out: IZ; how it was run: as §1
[3] = test system: Mycolicibacterium smegmatis; assay: Antibacterial activity against Mycobacterium smegmatis NBRC 3207 at 10 ug/disc incubated at 37 degC for 2 days by paper disc method; type: functional; details: NBRC 3207, 48 h, read-out: IZ; how it was run: as §1
[4] = test system: Mycolicibacterium smegmatis; assay: Antibacterial activity against Mycobacterium smegmatis NBRC 3207 incubated at 37 degC for 2 days by paper disc method; type: functional; how it was run: as §1
[5] = molecular target: Dual specificity protein phosphatase 3 (Homo sapiens) (UniProt P51452); assay: Inhibition of VHR (unknown origin) at 17 uM pre-incubated for 10 mins before pNPP substrate addition and measured after 30 mins
Dual specificity protein phosphatase 3 (Homo sapiens), sequence (P51452 whole entry, looked up): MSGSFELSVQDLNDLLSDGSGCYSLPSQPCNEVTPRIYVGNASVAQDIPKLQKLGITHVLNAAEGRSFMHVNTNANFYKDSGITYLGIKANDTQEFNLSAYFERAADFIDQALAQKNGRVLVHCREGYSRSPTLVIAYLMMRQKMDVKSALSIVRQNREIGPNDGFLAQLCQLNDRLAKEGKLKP
How it was run: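 Enzyme at 1.0 µg/mL stock, in 50 mM citrate buffer pH 6.0 with 0.1 M NaCl, 1 mM DTT and 1 mM EDTA. Sample in methanol preincubated 10 min at 37°C. pNPP (4.0 mM stock) then added, 30 min at 37°C, stopped with NaOH. Absorbance read at 405 nm. % inhibition from blank- and no-sample-control-corrected readings. Three duplicate experiments. Oleanolic acid positive control.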

[6] = molecular target: Dual specificity protein phosphatase 3 (Homo sapiens) (UniProt P51452); assay: Inhibition of VHR (unknown origin) at 18 uM pre-incubated for 10 mins before pNPP substrate addition and measured after 30 mins
How it was run: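 VHR (1.0 µg/mL stock) in 50 mM citrate buffer pH 6.0 with 0.1 M NaCl, 1 mM DTT and 1 mM EDTA. Sample in CH3OH added, preincubated 10 min at 37°C. pNPP added (4.0 mM stock), 30 min at 37°C, stopped with NaOH, A405 read. % inhibition computed against enzyme-free blank and sample-free control. Three duplicate experiments. Oleanolic acid as positive control.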

| Compound | inhibition zone (IZ) [1] | zone of inhibition at 5 µg/disc [2] | zone of inhibition at 10 µg/disc [3] | growth inhibition (GI) [4] | inhibition [5] | inhibition zone (IZ) [2] | inhibition [6] | zone of inhibition at 1 µg/disc ([1]; NBRC 3207, 48 h, read-out: IZ) |
| --- | --- | --- | --- | --- | --- | --- | --- | --- |
| c1cc2c[n+](c1)CCCCCCCCCCCCCCCc1ccc[n+](c1)CCCCCCCCCCCCCC2 | inactive | 9 mm | 13 mm | Dose-dependent effect | 28% | – | – | – |
| C1=C/CC[n+]2cccc(c2)CCCCCCCCCCCCCC[n+]2cccc(c2)CCCCCCCCCC/1 | inactive | 7 mm | 10 mm | Dose-dependent effect | – | – | – | – |
| c1cc2c[n+](c1)CCCCCCCCCCCCCc1ccc[n+](c1)CCCCCCCCCCCCC2 | inactive | – | 8 mm | Dose-dependent effect | – | inactive | – | – |
| C1=C/CC[n+]2cccc(c2)CCCCCCCCCCCC[n+]2cccc(c2)CCCCCCCCCC/1 | inactive | 10 mm | 17 mm | Dose-dependent effect | – | – | – | – |
| c1cc2c[n+](c1)CCCCCCCCCCCCc1ccc[n+](c1)CCCCCCCCCCCC2 [CYCLOSTELLETAMINES A] | inactive | 9 mm | 14 mm | Dose-dependent effect | – | – | – | – |
| c1cc2c[n+](c1)CCCCCCCCCCCCCc1ccc[n+](c1)CCCCCCCCCCCC2 [CYCLOSTELLETAMINES B] | inactive | – | 8 mm | Dose-dependent effect | – | inactive | – | – |
| c1cc2c[n+](c1)CCCCCCCCCCCCCCc1ccc[n+](c1)CCCCCCCCCCCCC2 [CYCLOSTELLETAMINES E] | inactive | 7 mm | 12 mm | Dose-dependent effect | – | – | – | – |
| c1cc2c[n+](c1)CCCCCCCCCCCCCCc1ccc[n+](c1)CCCCCCCCCCCCCC2 [CYCLOSTELLETAMINES F] | inactive | 8 mm | 12 mm | Dose-dependent effect | – | – | 38% | – |
| CN[C@@H]1[C@H](O[C@H]2[C@H](O[C@H]3[C@H](O)[C@@H](O)[C@H](N=C(N)N)[C@@H](O)[C@@H]3N=C(N)N)O[C@@H](C)[C@]2(O)C=O)O[C@@H](CO)[C@H](O)[C@H]1O [STREPTOMYCIN SULFATE] | – | 35 mm | – | – | – | – | – | 20 mm |
